From ChEMBL document CHEMBL1156074, “Diazo transfer-click reaction route to new, lipophilic teicoplanin and ristocetin aglycon derivatives with high antibacterial and anti-influenza virus activity: an aggregation and receptor binding study” (J Med Chem, 2009)
≈ marks a conversion by molar mass, not a printed value. Calls of active or inactive are those of the source.

How the values were obtained:
Enterococcus faecalis [1] = assay: Bactericidal activity against vancomycin-resistant and teicoplanin-sensitive Enterococcus faecalis ATCC 51299 harboring vanB gene after overnight incubation; type: functional
Bacillus subtilis [2] = assay: Bactericidal activity against Bacillus subtilis ATCC 6633 after overnight incubation; type: functional
Staphylococcus aureus [3] = assay: Bactericidal activity against methicillin-sensitive Staphylococcus aureus ATCC 29213 after overnight incubation; type: functional
[4] = tested on: Staphylococcus epidermidis; assay: Bactericidal activity against biofilm of Staphylococcus epidermidis ATCC 35984 after overnight incubation; type: functional; conditions: RP62A
Staphylococcus aureus [5] = assay: Bactericidal activity against methicillin-sensitive Staphylococcus aureus ATCC 33591 after overnight incubation; type: functional
[6] = tested on: Staphylococcus epidermidis; assay: Bactericidal activity against Staphylococcus epidermidis after overnight incubation; type: functional
Enterococcus faecalis [7] = assay: Bactericidal activity against vancomycin and teicoplanin-sensitive Enterococcus faecalis ATCC 29212 after overnight incubation; type: functional
Bacillus subtilis [8] = assay: Antibacterial activity against Bacillus subtilis ATCC 6633 after 18 hrs by broth microdilution method; type: functional; conditions: ATCC 6633, 18 h
Enterococcus faecalis [9] = assay: Antibacterial activity against vancomycin and teicoplanin-resistant Enterococcus faecalis 15376 harboring vanA gene after 18 hrs by broth microdilution method; type: functional; conditions: Enterococcus faecalis, 15376, 18 h
Enterococcus faecalis [10] = assay: Antibacterial activity against vancomycin-resistant and teicoplanin-sensitive Enterococcus faecalis ATCC 51299 harboring vanB gene after 18 hrs by broth microdilution method; type: functional; conditions: ATCC 51299, 18 h
Influenza A virus [11] = assay: Antiviral activity against Influenza A virus (A/Puerto Rico/8/34(H1N1)) assessed as inhibition of virus-induced cytopathic effect at highest concentration by cell-based assay; type: functional, organism-based; conditions: A/Puerto Rico/8/1934(H1N1)
Outline: (§1)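 Virus-induced cytopathic effect is scored visually in infected cell cultures. EC50 is defined as the compound concentration producing 50% inhibition of the CPE. A compound is recorded as not active when there is no inhibition at the highest concentration tested or at a subtoxic concentration.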

Staphylococcus aureus [12] = assay: Antibacterial activity against methicillin-sensitive Staphylococcus aureus ATCC 33591 after 18 hrs by broth microdilution method; type: functional; conditions: ATCC 33591, 18 h
H3N2 subtype [13] = assay: Antiviral activity against Influenza A virus (A/Hong Kong/7/87(H3N2)) assessed as cell viability at subtoxic concentration by cell-based MTS assay; type: functional, organism-based; conditions: A/Hong Kong/7/1987(H3N2)
Influenza A virus [14] = assay: Antiviral activity against Influenza A virus (A/Puerto Rico/8/34(H1N1)) assessed as cell viability at subtoxic concentration by cell-based MTS assay; type: functional, organism-based; conditions: A/Puerto Rico/8/1934(H1N1)
Influenza B virus [15] = assay: Antiviral activity against Influenza B virus (B/Hong Kong/5/72) assessed as cell viability at subtoxic concentration by cell-based MTS assay; type: functional; conditions: B/Hong Kong/05/1972
H3N2 subtype [16] = assay: Antiviral activity against Influenza A virus (A/Hong Kong/7/87(H3N2)) assessed as inhibition of virus-induced cytopathic effect at highest concentration by cell-based assay; type: functional, organism-based; conditions: A/Hong Kong/7/1987(H3N2); outline: as §1
[17] = tested on: Staphylococcus epidermidis; assay: Antibacterial activity against Staphylococcus epidermidis after 18 hrs by broth microdilution method; type: functional
Staphylococcus aureus [18] = assay: Antibacterial activity against methicillin-sensitive Staphylococcus aureus ATCC 29213 after 18 hrs by broth microdilution method; type: functional; conditions: ATCC 29213, 18 h
Enterococcus faecalis [19] = assay: Antibacterial activity against vancomycin and teicoplanin-sensitive Enterococcus faecalis ATCC 29212 after 18 hrs by broth microdilution method; type: functional; conditions: ATCC 29212, 18 h
[20] = tested on: Staphylococcus epidermidis; assay: Antibacterial activity against biofilm of Staphylococcus epidermidis ATCC 35984 after 18 hrs by broth microdilution method; type: functional; conditions: RP62A
Influenza B virus [21] = assay: Antiviral activity against Influenza B virus (B/Hong Kong/5/72) assessed as inhibition of virus-induced cytopathic effect at highest concentration by cell-based assay; type: functional; conditions: B/Hong Kong/05/1972; outline: as §1
Enterococcus faecalis [22] = assay: Bactericidal activity against vancomycin and teicoplanin-resistant Enterococcus faecalis 15376 harboring vanA gene after overnight incubation; type: functional

| Compound | MBC (Enterococcus faecalis [1]) [µg/mL] | MBC (Bacillus subtilis [2]) [µg/mL] | MBC (Staphylococcus aureus [3]) [µg/mL] | MBC [4] [µg/mL] | MBC (Staphylococcus aureus [5]) [µg/mL] | MBC [6] [µg/mL] | MBC (Enterococcus faecalis [7]) [µg/mL] | MIC (Bacillus subtilis [8]) [µg/mL] | MIC (Enterococcus faecalis [9]) [µg/mL] | MIC (Enterococcus faecalis [10]) [µg/mL] | inhibition (Influenza A virus [11]) | MIC (Staphylococcus aureus [12]) [µg/mL] | inhibition (H3N2 subtype [13]) | inhibition (Influenza A virus [14]) | inhibition (Influenza B virus [15]) | inhibition (H3N2 subtype [16]) | MIC [17] [µg/mL] | MIC (Staphylococcus aureus [18]) [µg/mL] | MIC (Enterococcus faecalis [19]) [µg/mL] | MIC [20] [µg/mL] | also measured |
| --- | --- | --- | --- | --- | --- | --- | --- | --- | --- | --- | --- | --- | --- | --- | --- | --- | --- | --- | --- | --- | --- |
| CN[C@H](CC(C)C)C(=O)N[C@H]1C(=O)N[C@@H](CC(N)=O)C(=O)N[C@H]2C(=O)N[C@H]3C(=O)N[C@H](C(=O)N[C@H](C(=O)O)c4cc(O)cc(O)c4-c4cc3ccc4O)[C@H](O)c3ccc(c(Cl)c3)Oc3cc2cc(c3O[C@@H]2O[C@H](CO)[C@@H](O)[C@H](O)[C@H]2O[C@H]2C[C@](C)(N)[C@H](O)[C@H](C)O2)Oc2ccc(cc2Cl)[C@H]1O [VANCOMYCIN] | 16 (≈ 11 µM) | 4 (≈ 2.76 µM) | 4 (≈ 2.76 µM) | 4 (≈ 2.76 µM) | 4 (≈ 2.76 µM) | 4 (≈ 2.76 µM) | 16 (≈ 11 µM) | 1 (≈ 0.69 µM) | > 256 | 16 (≈ 11 µM) | – | – | – | – | – | – | – | – | – | – | – |
| CC(=O)N[C@H]1[C@H](O[C@@H]2c3ccc(c(Cl)c3)Oc3cc4cc(c3O)Oc3ccc(cc3Cl)C[C@H]3NC(=O)[C@H](N=[N+]=[N-])c5ccc(O)c(c5)Oc5cc(O)cc(c5)[C@H](NC3=O)C(=O)N[C@H]4C(=O)N[C@H]3C(=O)N[C@@H]2C(=O)N[C@@H](C(=O)O)c2cc(O)cc(O)c2-c2cc3ccc2O)O[C@H](CO)[C@@H](O)[C@@H]1O | 32 (≈ 22.4 µM) | 32 (≈ 22.4 µM) | 8 (≈ 5.6 µM) | 16 (≈ 11.2 µM) | 2 (≈ 1.4 µM) | 4 (≈ 2.8 µM) | 32 (≈ 22.4 µM) | 64 (≈ 44.8 µM) | > 256 | 64 (≈ 44.8 µM) | inactive | 4 (≈ 2.8 µM) | inactive | inactive | inactive | inactive | 4 (≈ 2.8 µM) | 8 (≈ 5.6 µM) | 32 (≈ 22.4 µM) | 16 (≈ 11.2 µM) | inhibition (Influenza B virus [21]): inactive |
| COC(=O)[C@@H]1NC(=O)[C@H]2NC(=O)[C@H](NC(=O)[C@@H]3NC(=O)[C@H]4NC(=O)[C@@H](Cc5ccc(c(Cl)c5)Oc5cc3cc(c5O)Oc3ccc(cc3Cl)[C@H]2O[C@@H]2O[C@H](CO)[C@@H](O)[C@H](O)[C@H]2NC(C)=O)NC(=O)[C@H](N=[N+]=[N-])c2ccc(O)c(c2)Oc2cc(O)cc4c2)c2ccc(O)c(c2)-c2c(O)cc(O)cc21 | 256 (≈ 178 µM) | 8 (≈ 5.55 µM) | 8 (≈ 5.55 µM) | 8 (≈ 5.55 µM) | 8 (≈ 5.55 µM) | 4 (≈ 2.77 µM) | 256 (≈ 178 µM) | 8 (≈ 5.55 µM) | 16 (≈ 11.1 µM) | 16 (≈ 11.1 µM) | inactive | 4 (≈ 2.77 µM) | inactive | inactive | inactive | inactive | 4 (≈ 2.77 µM) | 4 (≈ 2.77 µM) | 16 (≈ 11.1 µM) | 8 (≈ 5.55 µM) | MBC (Enterococcus faecalis [22]): 256 µg/mL (≈ 178 µM); inhibition (Influenza B virus [21]): inactive |
| CCCCCCCCCCOCc1cn([C@H]2C(=O)N[C@@H]3Cc4ccc(c(Cl)c4)Oc4cc5cc(c4O)Oc4ccc(cc4Cl)[C@@H](O[C@@H]4O[C@H](CO)[C@@H](O)[C@H](O)[C@H]4NC(C)=O)[C@@H]4NC(=O)[C@H](NC(=O)[C@@H]5NC(=O)[C@@H](NC3=O)c3cc(O)cc(c3)Oc3cc2ccc3O)c2ccc(O)c(c2)-c2c(O)cc(O)cc2[C@H](C(=O)O)NC4=O)nn1 | 0.25 (≈ 0.154 µM) | 0.25 (≈ 0.154 µM) | 0.25 (≈ 0.154 µM) | 0.25 (≈ 0.154 µM) | 0.25 (≈ 0.154 µM) | 0.5 (≈ 0.308 µM) | 0.25 (≈ 0.154 µM) | 2 (≈ 1.23 µM) | 0.5 (≈ 0.308 µM) | 0.5 (≈ 0.308 µM) | inactive | 0.5 (≈ 0.308 µM) | inactive | inactive | inactive | inactive | 0.5 (≈ 0.308 µM) | 0.5 (≈ 0.308 µM) | 0.5 (≈ 0.308 µM) | 0.5 (≈ 0.308 µM) | MBC (Enterococcus faecalis [22]): 0.25 µg/mL (≈ 0.154 µM); inhibition (Influenza B virus [21]): inactive |
| COC(=O)[C@@H]1NC(=O)[C@H]2NC(=O)[C@H](NC(=O)[C@@H]3NC(=O)[C@H]4NC(=O)[C@H](NC(=O)[C@H](n5cc(COc6ccc(-c7ccccc7)cc6)nn5)c5ccc(O)c(c5)Oc5cc4cc(O)c5C)[C@H](O)c4ccc(cc4)Oc4cc3cc(c4O)Oc3ccc(cc3)[C@H]2O)c2ccc(O)c(c2)-c2c(O)cc(O)cc21 | – | – | – | – | – | – | – | > 256 | > 256 | > 256 | inactive | > 256 | inactive | inactive | inactive | inactive | > 256 | > 256 | > 256 | > 256 | inhibition (Influenza B virus [21]): inactive |
| CCCCCCCCCCOCc1cn([C@H]2C(=O)N[C@@H]3Cc4ccc(c(Cl)c4)Oc4cc5cc(c4O)Oc4ccc(cc4Cl)[C@@H](O)[C@@H]4NC(=O)[C@H](NC(=O)[C@@H]5NC(=O)[C@@H](NC3=O)c3cc(O)cc(c3)Oc3cc2ccc3O)c2ccc(O)c(c2)-c2c(O)cc(O)cc2[C@H](C(=O)OC)NC4=O)nn1 | 256 (≈ 178 µM) | 0.5 (≈ 0.348 µM) | 256 (≈ 178 µM) | 256 (≈ 178 µM) | 256 (≈ 178 µM) | 64 (≈ 44.6 µM) | 128 (≈ 89.2 µM) | 0.5 (≈ 0.348 µM) | 128 (≈ 89.2 µM) | 64 (≈ 44.6 µM) | inactive | 64 (≈ 44.6 µM) | inactive | inactive | inactive | inactive | 16 (≈ 11.1 µM) | 128 (≈ 89.2 µM) | 32 (≈ 22.3 µM) | 256 (≈ 178 µM) | MBC (Enterococcus faecalis [22]): 256 µg/mL (≈ 178 µM); inhibition (Influenza B virus [21]): inactive |
| COC(=O)[C@H]1NC(=O)[C@H]2NC(=O)[C@H](NC(=O)[C@@H]3NC(=O)[C@H]4NC(=O)[C@H](NC(=O)[C@H](N=[N+]=[N-])c5ccc(O)c(c5)Oc5cc4cc(O)c5C)[C@H](O)c4ccc(cc4)Oc4cc3cc(c4O)Oc3ccc(cc3)[C@H]2O)c2ccc(O)c(c2)-c2c(O)cc(O)cc21 | 64 (≈ 53.3 µM) | 1 (≈ 0.833 µM) | 2 (≈ 1.67 µM) | 8 (≈ 6.67 µM) | 1 (≈ 0.833 µM) | 16 (≈ 13.3 µM) | 8 (≈ 6.67 µM) | 4 (≈ 3.33 µM) | > 256 | 128 (≈ 107 µM) | – | 2 (≈ 1.67 µM) | – | – | – | – | 16 (≈ 13.3 µM) | 2 (≈ 1.67 µM) | 16 (≈ 13.3 µM) | 16 (≈ 13.3 µM) | – |
| CC(=O)N[C@H]1[C@H](O[C@@H]2c3ccc(c(Cl)c3)Oc3cc4cc(c3O)Oc3ccc(cc3Cl)C[C@H]3NC(=O)[C@H](n5cc(COc6ccc(-c7ccccc7)cc6)nn5)c5ccc(O)c(c5)Oc5cc(O)cc(c5)[C@H](NC3=O)C(=O)N[C@H]4C(=O)N[C@H]3C(=O)N[C@@H]2C(=O)N[C@@H](C(=O)O)c2cc(O)cc(O)c2-c2cc3ccc2O)O[C@H](CO)[C@@H](O)[C@@H]1O | 0.25 (≈ 0.153 µM) | 0.25 (≈ 0.153 µM) | 0.25 (≈ 0.153 µM) | – | 0.25 (≈ 0.153 µM) | – | 0.25 (≈ 0.153 µM) | 0.5 (≈ 0.306 µM) | 0.5 (≈ 0.306 µM) | 0.5 (≈ 0.306 µM) | – | 0.5 (≈ 0.306 µM) | – | – | – | – | 0.5 (≈ 0.306 µM) | 0.5 (≈ 0.306 µM) | 0.5 (≈ 0.306 µM) | 0.5 (≈ 0.306 µM) | MBC (Enterococcus faecalis [22]): 0.25 µg/mL (≈ 0.153 µM) |
